# C2C12 statin: suppression of simvastatin myotoxicity; C2C12 myotubes + simvastatin, ATP luminescence, 48 h; scaled: DMSO 0, geranylgeraniol control 100; rescue of ATP level, % at 7.49 µM; 330,000 tested, 0.78% active;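 active means mean ATP rescue above about 67%, or every replicate alone reaching that limit, limit read from the data, passing the limit was not always enough; inconclusive means no clear call, values can overlap the other calls; inactive means mean under the limit and some replicate under it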;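 further: myotubes were challenged with 10 µM simvastatin during compound exposure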
# PDI inh: PDI (human) enzyme inhibition; inhibition, % at 10 µM; 350,000 tested, 0.052% active; P07237; PDI insulin aggregation turbidity, A650, 90 min;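 active means mean inhibition across replicates of 30% or more, whatever share of single replicates reach that level; inconclusive means mean inhibition below 30% while every single replicate reaches 30%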
# F508del corr: CFTR F508del correction in bronchial cells; CFBE cells, YFP halide quenching; stimulated with forskolin plus potentiator P3; % fluorescence drop versus neutral controls; 350,000 tested, 0.36% active; AID 720511; activity (quench increase), % at 7.58 µM;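 active means mean added fluorescence quench of at least 8% versus neutral control, with both replicates also reaching 8%; inconclusive means only one of the mean or replicate conditions met; inactive means mean below 8% and not both replicates reaching 8%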;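 further: cells transiently co-express mutant CFTR-F508del with the halide-sensitive YFP; corrector assay measuring rescue of mutant channel to the surface after 24 h compound exposure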
# Cneo AK release: Cryptococcus neoformans lysis via adenylate kinase release | lysis activity, % at 15 µM | 360,000 tested, 0.2% active | C. neoformans lysis, adenylate kinase release luminescence, 4 h; normalised: neutral wells 0, clomiphene wells 100;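 active means mean lysis activity across replicates of at least 80%, whatever share of replicates individually reach that level; inactive means mean lysis activity below 80%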
#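 Assay system: C. neoformans cells. Amount: yeast cell density of 5 × 10^6 cells/mL. Technique: AK luminescence. Buffer or medium: YPD. Times: static 4 h at 37 °C with compound, 1 h detection. Dosing: single-point compound dose. Read-out: lysis from increased AK signal.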
# ERp5 block: blocks human ERp5 reductase activity on insulin. inhibition, % at 9.99 µM. 350,000 tested, 0.05% active. AID 651711. ERp5 insulin aggregation, absorbance 650 nm, 90 min;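 active means mean replicate inhibition above about 25%, with every replicate also reaching it, limit read from the data, passing the limit was not always enough; inconclusive means only one of those two criteria met; inactive means neither criterion met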
# Target sequence (Q15084 whole entry, looked up): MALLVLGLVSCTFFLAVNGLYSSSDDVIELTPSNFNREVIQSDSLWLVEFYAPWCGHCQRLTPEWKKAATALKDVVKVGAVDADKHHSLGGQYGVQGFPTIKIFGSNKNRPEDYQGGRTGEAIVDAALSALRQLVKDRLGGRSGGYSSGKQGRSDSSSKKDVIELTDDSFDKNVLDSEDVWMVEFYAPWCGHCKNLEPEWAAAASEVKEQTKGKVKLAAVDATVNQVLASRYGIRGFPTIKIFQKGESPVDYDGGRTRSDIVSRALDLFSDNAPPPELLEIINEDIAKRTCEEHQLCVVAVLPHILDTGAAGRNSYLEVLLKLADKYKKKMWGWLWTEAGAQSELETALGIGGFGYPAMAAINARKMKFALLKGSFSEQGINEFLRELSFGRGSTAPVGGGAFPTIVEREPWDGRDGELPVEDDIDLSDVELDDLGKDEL
# DENV2 CPE rescue: protects cells from dengue virus 2 cytopathic effect; CPE inhibition, % at 9.99 µM; 350,000 tested, 1.7% active; DENV2-infected cells, cytopathic effect rescue, plate reader; in the data active means CPE inhibition above about 20%, passing the limit was not always enough; inconclusive means no clear call, values can overlap the other calls; tested in BHK-21 cells;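 further: 0% = median of neutral control wells and 100% = median of positive control wells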
# Active calls of the source: *; u = inconclusive; x = no result shown; ! = not confirmed by another sample. A selection: hits, their analogues and other compounds. The true share with any hit is near 2.3%.
SMILES,C2C12 statin,PDI inh,F508del corr,Cneo AK release,ERp5 block,DENV2 CPE rescue
NC(=O)CC(NC(=O)Cc1ccc(Cl)cc1)c1ccc(NC2CCN(Cc3ccccc3)CC2)c([N+](=O)[O-])c1 (stereo not drawn),-10.5,-1.8,-0.6,-2.6,-0.3,61.1*
CNC(=O)C[C@H]1CC[C@@H]2[C@@H](COc3ccc(NC(=O)Nc4ccc(F)cc4)cc3C(=O)N2C)O1,13.0,x,0.6,-4.1,-1.1,13.2
CCc1ccc(C(C)NC(=S)NCc2ccc(F)cc2)cc1 (stereo not drawn),-10.4,0.5,0.3,115.0*,-1.4,-2.9
CCN(C(=O)CSc1nc2ccccc2c(=O)n1-c1ccc(C)cc1)C1CCS(=O)(=O)C1 (stereo not drawn),x,-2.2,1.3,x,12.4,x
C[C@H]1CCCCO[C@@H](CN(C)C(=O)Nc2cccc3ccccc23)[C@@H](C)CN([C@@H](C)CO)C(=O)c2cc(NC(=O)Cc3ccccc3)ccc2O1,-55.7,x,0.4,2.1,9.5,83.4*
Cc1onc(-c2ccccc2Cl)c1C(=O)OCC(=O)Nc1ccc2c(c1)OCO2,x,15.4,x,-0.7,x,x
CO[C@H]1CN(C)C(=O)c2ccc(NC(=O)C3CC3)cc2OC[C@@H](C)N(CCC(F)(F)F)C[C@@H]1C,-10.8,x,1.9,-1.9,-3.2,14.2
Cc1ccccc1-c1cnc2c(c1)C(=O)N([C@H](C)CO)C[C@@H](C)[C@H](CN(C)Cc1cncnc1)O2,23.1,x,-1.5,x,x,x
CO[C@H]1CN(C)C(=O)c2ccc(NC(=O)C3CC3)cc2OC[C@H](C)NC[C@H]1C,4.6,x,-3.1,10.8,-0.6,1.0
COc1ccc2c3c([nH]c2c1)[C@@H](CO)N(Cc1nccs1)CC31CN(Cc2ccncc2)C1,x,x,2.9,x,-4.0,54.2*
C[C@H](CO)N1C[C@H](C)[C@@H](CN(C)CC2CCCCC2)Oc2c(NS(=O)(=O)c3cn(C)cn3)cccc2C1=O,8.6,13.3,1.2,5.6,1.7,-2.8
CCCN1C[C@@H](C)[C@H](OC)CN(C)C(=O)c2cc(NC(=O)Nc3cccc(F)c3)ccc2OC[C@@H]1C,-58.1,x,0.6,-5.3,x,x
CNC(=O)C[C@H]1CC[C@@H]2[C@@H](COc3ccc(NC(=O)c4cccs4)cc3C(=O)N2C)O1,13.3,x,-2.5,0.8,x,16.3
C[C@H](CO)N1C[C@H](C)[C@@H](CN(C)Cc2ccccc2C(F)(F)F)OCc2cnnn2CCCC1=O,-1.9,x,-0.5,x,x,x
Cc1ccsc1CN(C)C(=O)CN1C(=O)NC2(CCCc3ccccc32)C1=O (stereo not drawn),5.8,-1.5,-0.9,0.2,-1.2,-1.6
CC(=O)C1CN(S(=O)(=O)c2ccc(C)cc2)C(c2ccccc2)CC1C (stereo not drawn),x,x,0.3,x,2.2,38.5*
O=C(O)C(Cc1ccc(Cl)cc1)NS(=O)(=O)c1ccc(Cl)cc1 (stereo not drawn),6.9,5.4,-1.9,-1.9,2.6,23.4*
Cc1noc(C)c1NC(=O)Nc1cccc2c1O[C@@H](CN(C)S(=O)(=O)c1cn(C)cn1)[C@@H](C)CN([C@@H](C)CO)C2=O,-7.0,x,2.5,104.6*,-0.1,26.6*
CCC(=O)N1[C@@H](CO)[C@@H](c2ccc(-c3ccccc3C)cc2)C12CN(C(C)=O)C2,x,x,-0.1,x,-5.8,60.1*
Cc1noc(C)c1S(=O)(=O)Nc1ccc2c(c1)CC(=O)N([C@@H](C)CO)C[C@@H](C)[C@@H](CN(C)Cc1ccc3c(c1)OCO3)O2,-18.8,x,-1.6,-1.8,-4.9,2.6
CCOc1ccc(NC(=O)C2CC(=O)N(CCc3ccccc3)C2)cc1OC (stereo not drawn),5.4,-4.0,-0.1,-0.8,-2.2,88.8*
CCS(=O)(=O)N1CCCCN2[C@@H](CO)[C@@H](c3ccc(-c4ccc(C#N)cc4)cc3)[C@@H]2C1,0.8,x,-0.8,-0.2,-2.2,45.4*
O=C(Nc1ccccc1)N1CCCCN2[C@@H](CO)[C@@H](c3ccc(C#Cc4ccccc4)cc3)[C@@H]2C1,x,x,-6.0,0.4,-4.0,0.0
Cc1cc2ccccn2c1C(=O)c1ccc(F)cc1,12.7,7.0,3.5,-4.5,0.0,0.3
CNC[C@H]1OCCCC[C@H](C)Oc2ccc(NC(=O)CCCN(C)C)cc2C(=O)N([C@H](C)CO)C[C@@H]1C,10.3,-2.2,-1.9,107.2*!,-10.2,6.0
SMILES,C2C12 statin,PDI inh,F508del corr,Cneo AK release,ERp5 block,DENV2 CPE rescue
Cc1ccc(S(=O)(=O)N(CCCc2c(C)nc(N)[nH]c2=O)Cc2ccc([N+](=O)[O-])cc2)cc1,x,-1.7,0.8,x,7.4,8.4
O=C(c1ccccc1)N1CC2(C1)[C@H](c1ccccc1)[C@H](CO)N2Cc1ccccn1,x,x,0.2,x,0.4,-2.0
CCCSc1nc2c(c(=O)[nH]c(=O)n2C)n1C,91.6*,-9.2,x,0.6,x,x
O=C1c2ccc([N+](=O)[O-])cc2C(=O)N1Cc1cccnc1,5.8,-2.5,2.6,-0.9,4.1,90.0*
COc1cc(/C=C2\SC(=Nc3ccc(Cl)c(C(=O)O)c3)NC2=O)c(Br)c(Br)c1O,-6.5,10.7,29.0*,-1.9,-4.5,7.0
COCC(=O)Nc1ccc2c(c1)C(=O)N(C)C[C@@H](OC)[C@H](C)CN(C(C)=O)[C@@H](C)CO2,7.0,x,-1.8,-1.2,-2.2,32.2*
C[C@@H]1CN([C@H](C)CO)C(=O)Cc2cc(NC(=O)Nc3cccc4ccccc34)ccc2O[C@@H]1CN(C)S(=O)(=O)c1cccs1,75.2*,x,-1.5,-0.2,x,-5.0
CN(C)C(=O)c1cccc(-c2ccc3c(c2)[C@H]2[C@H](CCN2C(=O)c2cccnc2)[C@@H](CO)N3)c1,9.3,x,-1.0,-2.5,x,31.1*
COc1ccc2nc(C)cc(N/N=C/c3cccc(OC)c3O)c2c1,9.1,-0.6,-7.4,7.3,6.4,-16.0
Cc1ccccc1S(=O)(=O)N1C[C@@H](O)COC[C@@H]2O[C@@H](CC(=O)N3CCCCC3)CC[C@H]21,0.6,x,-1.7,-1.4,0.1,-2.1
CCN1[C@@H]2c3ccc(-c4ccccc4)c(=O)n3C[C@@H]2[C@@H](CO)[C@@H]1C(=O)NCC(F)(F)F,-14.0,x,-0.8,2.3,37.3*,-6.1
O=C(Nc1ccc2c(c1)[C@H]1C[C@@H](CC(=O)N3CCOCC3)O[C@H](CO)[C@H]1O2)c1cccnc1,-0.7,x,1.1,-4.8,-0.8,2.8
CCCNC(=O)N1CC2(CCN(S(=O)(=O)CC)CC2)c2c([nH]c3cc(OC)ccc23)[C@@H]1CO,x,x,-0.6,x,0.5,30.6*
COc1ccccc1-c1cn(CC[C@@H]2CC[C@H](NC(=O)Cc3ccccn3)[C@H](CO)O2)nn1,-4.2,x,0.3,4.6,-0.2,40.2*
O=C(C#Cc1ccccc1)Nc1cccc(F)c1,159.2*,0.7,0.3,-3.5,-0.6,-14.8
C[C@H](CO)N1C[C@H](C)[C@@H](CN(C)Cc2ccccc2)OCCCC[C@H](C)Oc2ccc(NC(=O)Nc3ccc(F)cc3)cc2C1=O,x,x,0.7,4.7,1.8,-7.4
CCCN(C)C[C@H]1Oc2cc(-c3cccnc3)ccc2S(=O)(=O)N([C@H](C)CO)C[C@H]1C,-13.2,x,-1.1,1.7,2.8,18.8
COc1cccc(S(=O)(=O)Nc2ccc3c(c2)C(=O)N(C)C[C@H](OC)[C@@H](C)CN[C@@H](C)CO3)c1,-0.2,x,-0.4,1.3,3.6,-7.6

# Screening data: PubChem, Broad Institute
